Test [1] addresses Carbonic anhydrase 2 (Homo sapiens) (UniProt P00918). Nature of the test: […] of human Carbonic anhydrase II, using histamine as standard. The method, boiled down:
(§1)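 Esterase assay: initial rates of 4-nitrophenyl acetate hydrolysis read at 400 nm, pH 7.40, 25 °C, substrate 2×10^-2 to 1×10^-6 M. Enzymes were recombinant human CA I (25 nM) and CA II (7 nM) expressed in E. coli BL21(DE3), and CA IV (33 nM) isolated from bovine lung microsomes. Activator and enzyme were preincubated 15 min at room temperature. Non-enzymatic hydrolysis was subtracted. KA is the mean of at least three determinations.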

In test [2] the target is T1, Carbonic anhydrase 4 (Bos taurus) (UniProt Q95323).
T1 sequence (whole entry): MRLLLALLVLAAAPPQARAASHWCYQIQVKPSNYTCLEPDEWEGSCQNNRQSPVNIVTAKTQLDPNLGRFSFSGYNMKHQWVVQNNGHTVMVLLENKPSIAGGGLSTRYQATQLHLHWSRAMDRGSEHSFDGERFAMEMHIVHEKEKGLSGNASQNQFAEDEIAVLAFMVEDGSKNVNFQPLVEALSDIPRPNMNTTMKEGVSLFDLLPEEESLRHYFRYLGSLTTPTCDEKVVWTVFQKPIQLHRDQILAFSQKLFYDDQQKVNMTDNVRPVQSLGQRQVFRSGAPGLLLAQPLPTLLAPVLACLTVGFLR
Nature of the test: Bovine Carbonic anhydrase IV activity using histamine as standard. The method, boiled down:
as §1

Test [3] has as its target Carbonic anhydrase 1 (Homo sapiens) (UniProt P00915). Put plainly: Activation of human Carbonic anhydrase I, using histamine as standard.
The species entered for test [4] is Homo sapiens. Nature of the test: Ex vivo carbonic anhydrase activation was measured after 30 min of incubation of lysed human erythrocyte. It is filed as functional. Also noted: concentration or dose not given beside the values. The method, boiled down: (§2)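 Washed fresh human erythrocytes (Tris pH 7.40, 5 mM) were lysed in distilled water, then the supernatant was incubated with 5 μM activator at 37 °C for 30 or 60 min. CA activity (hCA I + hCA II) was read by esterase assay with 4-nitrophenyl acetate. Activity without activator was set as 100%; values are mean of n = 3.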

Test [5] is filed under the species Homo sapiens. Nature of the test: Ex vivo carbonic anhydrase activation was measured after 60 min of incubation of lysed human erythrocyte. It is filed as functional. Set-up: concentration or dose not given beside the values. The method, boiled down:
as §2

Chain of Carbonic anhydrase 1 (Homo sapiens) (P00915 2-261 limits assumed): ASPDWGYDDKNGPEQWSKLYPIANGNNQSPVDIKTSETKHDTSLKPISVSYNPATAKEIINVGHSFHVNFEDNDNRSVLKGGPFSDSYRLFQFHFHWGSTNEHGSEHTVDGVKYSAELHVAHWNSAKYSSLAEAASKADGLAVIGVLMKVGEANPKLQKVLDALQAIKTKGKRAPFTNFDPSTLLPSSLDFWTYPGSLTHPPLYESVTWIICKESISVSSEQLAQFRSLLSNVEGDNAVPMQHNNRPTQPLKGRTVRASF

For the compound `Cc1c2cc(c(C)[n+]1-c1cc[nH]n1)CCCCCCCCC2`, the KA in test [1] came out at 0.412 µM; in test [2] it was 0.033 µM; in test [3], 0.037 µM.

Take `c1ccc(-c2cc(-c3ccccc3)[n+](-c3cc[nH]n3)c(-c3ccccc3)c2)cc1`: the figures for the KA in test [1], in test [2] and in test [3] were more than 150 µM, more than 50 µM and 32 µM, respectively.

For `CCc1cc(-c2ccccc2)cc(-c2ccccc2)[n+]1-c1cc[nH]n1`, the KA in test [1] turned out to be 118 µM; in test [2], 3.41 µM; in test [3], 2.34 µM.

In the case of `CCCCc1cc(-c2ccccc2)cc(CCCC)[n+]1-c1cc[nH]n1`, the KA in test [1] was found to be 140 µM; in test [2], 2.59 µM; in test [3], 1.76 µM.

As for `CCCCc1cc(-c2ccccc2)cc(CCCC)[n+]1-c1nn[n-]n1`, the KA worked out at 145 µM in test [1], 6.8 µM in test [2] and 1.8 µM in test [3].

As to `CCCc1cc(-c2ccccc2)cc(-c2ccccc2)[n+]1-c1cc[nH]n1`, the KA in test [1] came out at 135 µM; in test [2] it was 8.23 µM; in test [3] it was 2.78 µM.

As for `Cc1cc(C)[n+](-c2ncc[nH]2)c(-c2ccccc2)c1`, the KA in test [1] came out at 59 µM; in test [2], 0.975 µM; in test [3], 0.36 µM.

For `CC(C)c1cc(-c2ccccc2)cc(-c2ccccc2)[n+]1-c1nn[n-]n1`, the KA stood at 134 µM in test [1], 10.1 µM in test [2] and 2.87 µM in test [3].

`CCc1cc(-c2ccccc2)cc(-c2ccccc2)[n+]1-c1ncc[nH]1`: the figures for the KA in test [1], in test [2] and in test [3] were 84 µM, 2.56 µM and 1.05 µM, respectively.

For the compound `NCCc1c[nH]cn1` [HISTAMINE], the KA in test [1] was determined as 125 µM; in test [2], 41 µM; in test [3], 2.1 µM. The CA activity in the test listed under Homo sapiens [4] is given as 121%; in the test listed under Homo sapiens [5] it was 130%.

For `CCCc1cc(-c2ccccc2)cc(CCC)[n+]1-c1ncc[nH]1`, the KA in test [1] amounted to 48 µM; in test [2] it was 0.62 µM; in test [3] it was 0.247 µM.

For `Cc1cc(C)[n+](-c2cc[nH]n2)c(C)c1C`, the figures for the KA in test [1], in test [2] and in test [3] were 0.457 µM, 0.038 µM and 0.049 µM, respectively.

As to `CCc1cc(-c2ccccc2)cc(CC)[n+]1-c1nn[n-]n1`, the values for the KA in test [1], in test [2] and in test [3] were 1.23 µM, 0.055 µM and 0.064 µM, respectively.

`Cc1c2cc(c(C)[n+]1C1=NCC=N1)CCCCCCCCC2`: the KA stood at 0.305 µM in test [1], 0.02 µM in test [2] and 0.022 µM in test [3].

In the case of `Cc1cc(C(C)C)[n+](-c2cc[nH]n2)c(C(C)C)c1`, the KA in test [1] turned out to be 0.264 µM; in test [2], 0.016 µM; in test [3], 0.038 µM.

In the case of `CCCc1cc(-c2ccccc2)cc(-c2ccccc2)[n+]1-c1nn[n-]n1`, the results for the KA in test [1], in test [2] and in test [3] were more than 150 µM, 15.5 µM and 4.21 µM, respectively.

Take `CCc1cc(-c2ccccc2)cc(CC)[n+]1-c1ncc[nH]1`: the KA worked out at 0.144 µM in test [1], 0.009 µM in test [2] and 0.018 µM in test [3].

In the case of `CCc1cc(-c2ccccc2)cc(-c2ccccc2)[n+]1-c1nn[n-]n1`, the KA in test [1] came out at 140 µM; in test [2], 12.5 µM; in test [3] it was 3.05 µM.

As to `Cc1cc(-c2ccccc2)cc(C)[n+]1-c1cc[nH]n1`, the KA in test [1] came to 0.359 µM; in test [2], 0.017 µM; in test [3], 0.035 µM.

Consider `Cc1cc(-c2ccccc2)cc(C)[n+]1-c1ncc[nH]1.[O-][Cl+3]([O-])([O-])[O-]`, for which the values for the KA in test [1], in test [2] and in test [3] were 0.153 µM, 0.013 µM and 0.021 µM, respectively. Also, the figures for the CA activity in the test filed under Homo sapiens [4] and in the test filed under Homo sapiens [5] were 192% and 233%, respectively.

Take `CCCCc1cc(-c2ccccc2)cc(-c2ccccc2)[n+]1-c1nn[n-]n1`: the KA in test [1] was more than 150 µM; in test [2], more than 50 µM; in test [3] it was 10.5 µM.

For the compound `CCCCc1cc(-c2ccccc2)cc(CCCC)[n+]1-c1ncc[nH]1`, the KA was 86 µM in test [1], 1.89 µM in test [2] and 0.651 µM in test [3].

`CCCc1cc(-c2ccccc2)cc(-c2ccccc2)[n+]1-c1ncc[nH]1`: the KA in test [1] turned out to be 130 µM; in test [2] it was 5.76 µM; in test [3], 1.9 µM.

With `CCc1cc(-c2ccccc2)cc(CC)[n+]1-c1cc[nH]n1`, the KA stood at 0.306 µM in test [1], 0.015 µM in test [2] and 0.027 µM in test [3].

For `c1ccc(-c2cc(-c3ccccc3)[n+](-c3nn[n-]n3)c(-c3ccccc3)c2)cc1`, the KA in test [1] was more than 150 µM; in test [2], more than 50 µM; in test [3], 41 µM.

As to `Cc1cc(C)[n+](-c2cc[nH]n2)c(-c2ccccc2)c1`, the KA in test [1] turned out to be 83 µM; in test [2] it was 1.68 µM; in test [3] it was 0.875 µM.

For the compound `Cc1cc(-c2ccccc2)cc(C)[n+]1-c1nn[n-]n1`, the values for the KA in test [1], in test [2] and in test [3] were 1.39 µM, 0.063 µM and 0.076 µM, respectively.

With `Cc1cc(-c2ccccc2)cc(-c2ccccc2)[n+]1-c1cc[nH]n1`, the KA was found to be 96 µM in test [1], 1.85 µM in test [2] and 0.64 µM in test [3].

Consider `Cc1cc(C)[n+](-c2ncc[nH]2)c(C)c1`, for which the figures for the KA in test [1], in test [2] and in test [3] were 0.347 µM, 0.021 µM and 0.036 µM, respectively.

Turning to `CCCCc1cc(-c2ccccc2)cc(-c2ccccc2)[n+]1-c1cc[nH]n1`, the KA in test [1] was more than 150 µM; in test [2] it was more than 50 µM; in test [3] it was 5.64 µM.

For the compound `CCCc1cc(-c2ccccc2)cc(CCC)[n+]1-c1nn[n-]n1`, the KA in test [1] came out at 136 µM; in test [2] it was 1.55 µM; in test [3] it was 2.12 µM.

In the case of `Cc1cc(C(C)C)[n+](-c2ncc[nH]2)c(C(C)C)c1`, the KA in test [1] came out at 0.13 µM; in test [2], 0.008 µM; in test [3] it was 0.024 µM.

With `CC(C)c1cc(-c2ccccc2)cc(C(C)C)[n+]1-c1nn[n-]n1`, the KA stood at 1.15 µM in test [1], 0.012 µM in test [2] and 0.05 µM in test [3]. For the same compound, the figures for the CA activity in the test filed under Homo sapiens [4] and in the test filed under Homo sapiens [5] were 173% and 212%, respectively.

In the case of `CCCc1cc(-c2ccccc2)cc(CCC)[n+]1-c1cc[nH]n1`, the values for the KA in test [1], in test [2] and in test [3] were 75 µM, 1.2 µM and 1.35 µM, respectively.

`CC(C)c1cc(-c2ccccc2)cc(C(C)C)[n+]1-c1ncc[nH]1.[O-][Cl+3]([O-])([O-])[O-]`: the figures for the KA in test [1], in test [2] and in test [3] were 0.095 µM, 0.006 µM and 0.012 µM, respectively. For the same compound, the CA activity in the test listed under Homo sapiens [4] is 256%; in the test filed under Homo sapiens [5] it was 298%.

With `Cc1cc(C)[n+](-c2cc[nH]n2)c(C)c1`, the KA in test [1] was found to be 0.48 µM; in test [2], 0.045 µM; in test [3] it was 0.052 µM.

For `Cc1cc(-c2ccccc2)cc(-c2ccccc2)[n+]1-c1nn[n-]n1`, the KA is 108 µM in test [1], 5.24 µM in test [2] and 1.1 µM in test [3].

`CC(C)c1cc(-c2ccccc2)cc(C(C)C)[n+]1-c1cc[nH]n1.[O-][Cl+3]([O-])([O-])[O-]`: the KA amounted to 0.155 µM in test [1], 0.008 µM in test [2] and 0.021 µM in test [3]. Besides, the values for the CA activity in the test listed under Homo sapiens [4] and in the test listed under Homo sapiens [5] were 189% and 234%, respectively.

Turning to `CC(C)c1cc(-c2ccccc2)cc(-c2ccccc2)[n+]1-c1cc[nH]n1`, the KA in test [1] was found to be 130 µM; in test [2], 5.29 µM; in test [3], 2.5 µM.

Turning to `CCCCc1cc(-c2ccccc2)cc(-c2ccccc2)[n+]1-c1ncc[nH]1`, the KA in test [1] was found to be 130 µM; in test [2], 9.55 µM; in test [3] it was 2.4 µM.

On to `Cc1cc(-c2ccccc2)cc(-c2ccccc2)[n+]1-c1ncc[nH]1`, for which the KA was 62 µM in test [1], 1.24 µM in test [2] and 0.303 µM in test [3].

Turning to `c1ccc(-c2cc(-c3ccccc3)[n+](-c3ncc[nH]3)c(-c3ccccc3)c2)cc1`, the results for the KA in test [1], in test [2] and in test [3] were more than 150 µM, more than 50 µM and 15 µM, respectively.

For the compound `CC(C)c1cc(-c2ccccc2)cc(-c2ccccc2)[n+]1-c1ncc[nH]1`, the KA in test [1] was found to be 107 µM; in test [2] it was 3.14 µM; in test [3], 1.54 µM.

The values are drawn from ChEMBL document CHEMBL1135812, “Carbonic anhydrase activators: design of high affinity isozymes I, II, and IV activators, incorporating tri-/tetrasubstituted-pyridinium-azole moieties” (2002).
